# This is a sample that favours compounds with a hit; in the whole collection about 2.3% have one here.
# PAD4 inh: human PAD4 inhibitors, primary screen, biochemical, fluorescence polarization, 1536-well format | AID 485272, 2010 | inhibition, % at 6.36 µM | recombinant PAD4, RCA probe fluorescence polarization | hit rate 0.41% among 330,000;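 active = percent inhibition above a cutoff equal to the mean of all tested compounds plus 3 SD, cut at about 15% in these data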;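 note: 0% = PAD4 with RCA probe and DMSO and 100% = probe without PAD4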
# GSTO1 counter: inhibitors of recombinant GSTO1, primary screen, counter-screen for RBBP9 inhibitor project, biochemical, fluorescence polarization. Glutathione S-transferase omega-1 (Homo sapiens), P78417. activity-based probe fluorescence polarization. inhibition, % at 5.96 µM. hit rate 1.1% among 300,000;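 active = inhibition above the campaign mean inhibition plus 3 SD, cut at about 35% in these data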;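 note: 0% = GSTO1-1 with DMSO and 100% = wells lacking GSTO1-1 enzyme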
# RBBP9 inhibitor: human RBBP9 inhibitors, primary screen, biochemical, fluorescence polarization, FP-Rh probe, HTS. recombinant RBBP9. inhibition, % at 7.94 µM. hit rate 0.2% among 220,000;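 active = inhibition above the campaign mean of all tested compounds plus 3 SD, cut at about 14% in these data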;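 note: plate controls were DMSO wells with RBBP9 for no effect and wells lacking RBBP9 protein for full effect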
#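 Material: RBBP9 protein. Amount: RBBP9 at 2.5 µM in dispensed solution, before mixing. Schedule: 30 min then 45 min, 25 °C. Medium: Tris buffer pH 8.0, NaCl, Pluronic. Measured by: fluorescence polarization. Measure: percent inhibition from mP, scaled between DMSO and no-protein wells. Replication: one well per compound.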
# PRMT1 inh: PRMT1 methyltransferase inhibitors, primary screen, biochemical, fluorescence polarization. Protein arginine N-methyltransferase 1 (Homo sapiens), Q99873. recombinant PRMT1, activity-based probe fluorescence polarization. inhibition, % at 2.79 µM. hit rate 1.3% among 370,000. AID 652257, 2013;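 active = inhibition above about 21% made by adding two undisclosed values, limit read from the data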
# Target sequence (Q99873 whole entry, looked up): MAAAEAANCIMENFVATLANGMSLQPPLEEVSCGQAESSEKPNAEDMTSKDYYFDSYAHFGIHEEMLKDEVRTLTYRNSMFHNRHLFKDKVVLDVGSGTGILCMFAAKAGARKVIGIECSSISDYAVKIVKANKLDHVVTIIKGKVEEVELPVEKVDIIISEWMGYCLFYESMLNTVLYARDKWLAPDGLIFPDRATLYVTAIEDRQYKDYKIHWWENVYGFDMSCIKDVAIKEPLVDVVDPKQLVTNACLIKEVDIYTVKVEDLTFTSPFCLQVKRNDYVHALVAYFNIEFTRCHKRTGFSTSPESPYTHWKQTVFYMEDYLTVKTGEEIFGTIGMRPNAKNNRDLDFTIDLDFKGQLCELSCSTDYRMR
# PME-1 inh: PME-1 inhibitors via competitive probe labeling, primary screen, biochemical, fluorescence polarization, FP-Rh probe, HTS. Protein phosphatase methylesterase 1 (Homo sapiens), Q9Y570. recombinant PME-1. inhibition, % at 5.9 µM. hit rate 0.53% among 320,000;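 active = inhibition above the campaign mean of all compounds plus 3 SD, cut at about 26% in these data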;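 note: competitive labeling of PME-1 active site by serine hydrolase directed probe; 0% = PME-1 with DMSO and 100% = wells lacking PME-1 enzyme; inhibitors block probe labeling so polarization falls and inhibition rises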
# Fam108B counter: mouse Fam108B serine hydrolase inhibitors, primary screen, counter-screen for RBBP9 inhibitor project, biochemical, fluorescence polarization | recombinant Fam108B, FP-Rh probe fluorescence polarization | inhibition, % at 9.51 µM | hit rate 0.33% among 300,000 | AID 1947, 2009;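 active = inhibition above the screen mean inhibition plus 3 SD, computed separately per campaign, cut at about 18% in these data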;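 note: inhibitors lower polarization as less probe binds the enzyme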
# * marks the source's active call; other numbers are inactive results; . = no result given.
SMILES,PAD4 inh,GSTO1 counter,RBBP9 inhibitor,PRMT1 inh,PME-1 inh,Fam108B counter
CCn1c(C)cc(/C=C2\NC(=O)N(CC(=O)Nc3cccc(C)c3)C2=O)c1C,-4,5,-7,1,1,1
COCCN=C1Sc2ccccc2[C@@H]2C[C@H]3[C@H](CON3C)CN12,.,.,.,24*,.,.
CCOc1ccc(Nc2nc(N)nc(CCl)n2)cc1,-2,82*,3,4,1,-1
O=C(O)CCN1C(=O)C(=C2CCCCCC2)SC1=S,-4,8,-2,7,-1,-1
CCNc1cc(=O)n(C)c(=O)n1C,-6,-12,-6,0,-4,-4
COC(=O)CSc1ncc(C#N)c(N)n1,-2,0,-9,0,-2,-2
Cc1ccc(-c2c(C(=O)N/N=C/c3c[nH]c4ccccc34)nnn2-c2nonc2N)cc1,2,2,.,5,27*,8
CC1=C/C(=N\NC(=O)c2ccc(O)cc2)CC1,0,3,-4,2,-1,4
Cc1occc1-c1nnc(SCC(=O)c2ccc(F)cc2)o1,2,36*,-7,-3,-5,2
Cc1cc(C(=O)CSc2nnnn2C)c(C)n1C1CC1,0,14,4,4,3,4
CCOc1cc(NC(=S)Nc2cccc(C)c2)c(OCC)cc1NC(=O)CC(C)C,.,.,3,24*,.,.
O=[N+]([O-])c1ccccc1/C=N/N1CCN(Cc2ccccc2)CC1,-2,-3,.,-3,-4,-1
CCOC(=O)/C(=N\Nc1ccc(C(C)=O)cc1)c1csc(Nc2ccccc2)n1,1,0,-1,-2,1,3
COc1ccc(-c2cc(C(=O)N3CCN(C(=O)c4ccccc4F)CC3)[nH]n2)cc1,-4,-5,.,3,30*,0
CCN1C(=O)/C(=C2\SC(=S)N(NC(=O)c3cccnc3)C2=O)c2ccccc21,-1,1,.,21*,2,-1
Cc1ccc(-n2c(SCC(=O)OC(C)C)nnc2-c2ccco2)cc1,0,5,0,-2,1,0
CCc1nc(Nc2ccc3c(c2)OCO3)c2oc3ccccc3c2n1,-2,5,3,0,31*,3
CCCCc1c(O)nc(SCC(=O)N2CCOCC2)n(-c2ccccc2C)c1=O,1,4,-7,3,-5,1
Cc1ccccc1/C=C/C(=O)NCC(=O)N1CCC(N(C)C2CCCCC2C)CC1 (centres undefined),-2,-2,-7,-1,-5,2
CCOC(=O)C1CCN(c2c(NCCN(CC)c3ccccc3)c(=O)c2=O)CC1,3,4,3,7,-2,0
COc1ccc(/C(C)=C2/SC(=S)N(CCC(=O)O)C2=O)cc1,-13,2,-13,3,27*,-1
Cc1oc(-c2ccc3ccccc3c2)nc1CN(C)C(C)c1ccncn1 (centres undefined),-1,4,-2,-1,29*,-3
CCNC(=O)CSc1nc2ccccc2c(=O)n1CCCOC(C)C,-2,2,-5,0,-4,4
CN(C1=C(NC(=O)c2ccc(Cl)cc2)C(=O)c2ccccc2C1=O)c1ccccc1,-1,43*,3,3,5,8
COc1ccccc1OC(=O)CCc1nc2ccccc2s1,-15,-12,-5,22*,0,-1
COc1ccc(/C=C2\SC(=S)N(CC(=O)OCC(=O)Nc3ccc(C)cc3Cl)C2=O)cc1,-5,-6,2,21*,-6,-3
O=S(=O)(Nc1ccccc1)c1ccc(F)cc1,-5,5,6,0,2,1
CCC(c1nnnn1Cc1ccco1)N(CCN1CCOCC1)Cc1cc2cc(C)ccc2[nH]c1=O (centres undefined),1,-4,8,21*,-2,3
Cc1cc2c(SCC(=O)Nc3cccc(O)c3)ncnc2s1,.,.,.,34*,.,.
CCN(CC)C(=O)COc1ccc2c(-c3ccc(OC)cc3)cc(=O)oc2c1,-7,-6,.,2,-1,4

# Compound activity: PubChem BioAssay, The Scripps Research Institute Molecular Screening Center
